Data as given in ChEMBL document CHEMBL4177770, “Discovery of MK-6169, a Potent Pan-Genotype Hepatitis C Virus NS5A Inhibitor with Optimized Activity against Common Resistance-Associated Substitutions” (J Med Chem, 2018).

Key:
[1] = target: T1, Nonstructural protein 5A (Hepatitis C virus) (UniProt Q5L478); test: Inhibition of NS5A in HCV genotype 1b infected in HuH7 replicon cells assessed as decrease in viral replication after 3 days by RT-PCR method; type: cell-based; conditions: Hepatitis C virus subtype 1b
T1 sequence (whole entry): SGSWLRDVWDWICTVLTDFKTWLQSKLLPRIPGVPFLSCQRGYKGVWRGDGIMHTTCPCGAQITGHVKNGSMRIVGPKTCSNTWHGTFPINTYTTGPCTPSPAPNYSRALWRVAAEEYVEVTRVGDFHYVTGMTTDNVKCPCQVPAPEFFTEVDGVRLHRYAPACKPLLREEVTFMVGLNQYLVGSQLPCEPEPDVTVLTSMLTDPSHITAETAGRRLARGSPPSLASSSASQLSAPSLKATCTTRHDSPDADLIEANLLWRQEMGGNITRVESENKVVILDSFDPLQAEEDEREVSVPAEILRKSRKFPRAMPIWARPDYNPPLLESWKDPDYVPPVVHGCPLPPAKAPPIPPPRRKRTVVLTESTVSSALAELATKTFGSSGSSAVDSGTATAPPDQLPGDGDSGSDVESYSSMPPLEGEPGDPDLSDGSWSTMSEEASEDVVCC

[2] = target: T1, Nonstructural protein 5A (Hepatitis C virus); test: Inhibition of NS5A in HCV genotype 4a infected in HuH7 replicon cells assessed as decrease in viral replication after 3 days by RT-PCR method; type: cell-based; conditions: Hepatitis C virus subtype 4a
[3] = AUC in Wistar Han rat at 10 mg/kg, po by LC/MS method; type: ADME, organism-based; conditions: in vivo
How it was run: (§1)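 Male Wistar Han rats, two per dosing group, dosed orally at 10 mg/kg in 10% TWEEN. Plasma was separated from collected blood by centrifugation and analysed by LC/MS.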

[4] = Drug level in Wistar Han rat at 10 mg/kg, po measured at 24 hrs by LC/MS method; type: ADME, organism-based; conditions: in vivo, read-out: Drug uptake; how it was run: as §1
[5] = Cmax in Wistar Han rat at 300 mg/kg, po by LC/MS method; type: ADME, organism-based; parameters: dose 300 mg/kg, route oral; conditions: in vivo
How it was run: (§2)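 Single rising oral dose study in fed male Wistar Han rats, dosed PO in 10% TWEEN at the indicated doses. Plasma was obtained by centrifuging the blood, and compound levels were determined by LC/MS.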

[6] = Drug level in Wistar Han rat at 300 mg/kg, po measured at 24 hrs by LC/MS method; type: ADME, organism-based; conditions: in vivo, read-out: Drug uptake; how it was run: as §2
[7] = target: T1, Nonstructural protein 5A (Hepatitis C virus); test: Inhibition of NS5A K24R mutant in HCV genotype 1a infected in HuH7 replicon cells assessed as decrease in viral replication after 3 days by RT-PCR method; type: cell-based; conditions: Hepatitis C virus subtype 1a
[8] = tested on: Hepatitis C virus subtype 1a; test: Resistance ratio of EC90 for NS5A K24R mutant in HCV genotype 1a infected in HuH7 replicon cells to EC90 for NS5A in HCV genotype 1a infected in HuH7 replicon cells; type: cell-based
[9] = tested on: Hepatitis C virus subtype 1a; test: Resistance ratio of EC90 for NS3 R155K mutant in HCV genotype 1a infected in HuH7 replicon cells to EC90 for NS5A in HCV genotype 1a infected in HuH7 replicon cells; type: cell-based
[10] = tested on: Hepatitis C virus subtype 1a; test: Resistance ratio of EC90 for NS3 R155K/V36M double mutant in HCV genotype 1a infected in HuH7 replicon cells to EC90 for NS5A in HCV genotype 1a infected in HuH7 replicon cells; type: cell-based
[11] = tested on: Hepatitis C virus subtype 1a; test: Resistance ratio of EC90 for NS5A Y93H mutant in HCV genotype 1a infected in HuH7 replicon cells to EC90 for NS5A in HCV genotype 1a infected in HuH7 replicon cells; type: cell-based
[12] = target: T1, Nonstructural protein 5A (Hepatitis C virus); test: Inhibition of NS5A L31I mutant in HCV genotype 1b infected in HuH7 replicon cells assessed as decrease in viral replication after 3 days by RT-PCR method; type: cell-based; conditions: Hepatitis C virus subtype 1b
[13] = tested on: Nonstructural protein 5A (Hepatitis C virus), Q5L478 [UNDEFINED MUTATION]; test: Inhibition of NS5A L31M/Y93H double mutant in HCV genotype 1b infected in HuH7 replicon cells assessed as decrease in viral replication after 3 days by RT-PCR method; type: cell-based; conditions: Hepatitis C virus subtype 1b
[14] = target: T1, Nonstructural protein 5A (Hepatitis C virus); test: Inhibition of NS5A L31V mutant in HCV genotype 1b infected in HuH7 replicon cells assessed as decrease in viral replication after 3 days by RT-PCR method; type: cell-based; conditions: Hepatitis C virus subtype 1b
[15] = Resistance ratio of EC90 for NS5A in HCV genotype 2a infected in HuH7 replicon cells to EC90 for NS5A in HCV genotype 1a infected in HuH7 replicon cells; type: cell-based
[16] = target: T1, Nonstructural protein 5A (Hepatitis C virus); test: Inhibition of NS5A L31V mutant in HCV genotype 4a infected in HuH7 replicon cells assessed as decrease in viral replication after 3 days by RT-PCR method; type: cell-based; conditions: Hepatitis C virus subtype 4a
[17] = Resistance ratio of EC90 for NS5A P32L mutant in HCV genotype 4a infected in HuH7 replicon cells to EC90 for NS5A in HCV genotype 1a infected in HuH7 replicon cells; type: cell-based

## COC(=O)N[C@H](C(=O)N1CCC[C@H]1c1ncc(-c2cc(F)c3c(c2)O[C@@H](c2ccc(C4CC4)s2)n2c-3cc3cc(-c4cnc([C@@H]5CCCN5C(=O)[C@@H](NC(=O)OC)[C@@H]5CCOC(C)(C)C5)[nH]4)ccc32)[nH]1)C(C)C
[1]
  EC90: 4.4 pM
[2]
  EC90: 6 pM
[3]
  AUC: 0.95 to 1.65 µM·h
[4]
  concentration at 24 h: 3 to 11 nM
[5]
  Cmax: 1060 nM
[6]
  concentration at 24 h: 164 nM
[7]
  EC90: 0.34 pM
[8]
  Ratio: < 1
[9]
  Ratio: < 1
[10]
  Ratio: < 1
[11]
  Ratio: 8
[12]
  EC90: 21 pM
[13]
  EC90: 190 pM
[14]
  EC90: 5.8 pM
[15]
  Ratio: < 1
[16]
  EC90: 7.7 pM
[17]
  Ratio: 1
